This is an account of results in ChEMBL document CHEMBL4392831, “Discovery of a novel class of potent and selective tetrahydroindazole-based sigma-1 receptor ligands” (Bioorg Med Chem, 2019).

Structures are written as SMILES. pKi: −log10 of the molar value.

Data set [1] addresses T1, Sigma non-opioid intracellular receptor 1 (Homo sapiens, UniProt Q99720). As to the kind of experiment: Displacement of [3H]-(+)-pentazocine from sigma1 receptor (unknown origin) expressed in HEK293 cell membranes after 120 mins by microbeta scintillation counting method. In a few lines: (§1)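 Radioligand binding run by an external screening program; sigma-1 tracer [3H]-pentazocine, sigma-2 tracer [3H]-DTG. Each compound first tested at a single 10 μM concentration. Those giving >50% inhibition were then titrated over a dose range to derive pKi.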
In general terms: In a radioligand displacement assay an active substance lowers the binding of a labelled ligand.

The target in data set [2] is Sigma intracellular receptor 2 (Homo sapiens, UniProt Q5BJF2). Put plainly: Displacement of [3H]-DTG from sigma2 receptor (unknown origin) after 120 mins in presence of sigma1 […] (+)-SKF10047 by microbeta scintillation counting method. The conditions noted are these: for Ki: read-out: pKi (converted). In a few lines:
as §1

Data set [3] can be described thus: Stability in mouse liver microsomes assessed as parent compound remaining at 10 uM in presence of NADPH incubated for 60 mins at 37 degC by UPLC/MS analysis. The conditions noted are these: 1 h. The format is ADME, Microsome. The procedure, abridged:
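Mouse liver microsomes at 0.4 mg/mL with NADPH cofactor in phosphate buffer (0.5 M), compound at 10 μM, verapamil control. T0 sample quenched at once; others shaken 60 min at 37 °C, then stopped with 2 volumes ice-cold acetonitrile. After centrifugation, parent quantified by UPLC/MS in SRM mode. % remaining = (conc at 60 min / conc at 0 min) ×100. Duplicate runs, mean reported.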
In general terms: Liver microsomes are vesicles of endoplasmic reticulum, rich in cytochrome P450 enzymes.

Data set [4] is described as follows: Thermodynamic solubility in pH 7.4 PBS buffer incubated for 16 hrs by UV-absorption spectroscopy. The conditions noted are these: pH 7.4, 16 h. The class given is physicochemical. The procedure, abridged: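 A standard curve per compound was built from UV absorbance of acetonitrile dilutions (500 to 0.9 μM, DMSO held at 0.5%) made from DMSO stock. For the sample, 1 mg compound in 1 mL PBS pH 7.4 was stirred at 500 rpm for 16 h at room temperature, then equilibrated 30 min and passed through a 0.2 μm filter. Filtrate UV absorbance was read on a plate reader and solubility extrapolated from the curve.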

Data set [5] is described as follows: Displacement of [3H]-DTG from sigma2 receptor in guinea pig brain membranes after 120 mins in presence of sigma1 […] (+)-SKF10047 by microbeta scintillation counting method. The class given is cell membranes, Cavia porcellus.
Data set [6] has as its target T1, Sigma non-opioid intracellular receptor 1. As to the kind of experiment: Displacement of [3H]-(+)-pentazocine from recombinant human sigma1 receptor expressed in HEK293 cell membranes after 120 mins by microbeta scintillation counting method.
For data set [7], the species on record is Homo sapiens. As to the kind of experiment: Selectivity for sigma1 receptor (unknown origin) over sigma2 receptor (unknown origin).

T1 sequence (Q99720 whole entry): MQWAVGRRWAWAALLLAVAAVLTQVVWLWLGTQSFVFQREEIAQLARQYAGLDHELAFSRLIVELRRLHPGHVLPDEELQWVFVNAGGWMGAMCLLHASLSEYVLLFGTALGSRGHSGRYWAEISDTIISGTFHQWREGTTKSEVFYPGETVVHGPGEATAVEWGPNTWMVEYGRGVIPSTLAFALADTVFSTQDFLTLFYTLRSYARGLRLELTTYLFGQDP
Chain of Sigma intracellular receptor 2 (Q5BJF2 whole entry): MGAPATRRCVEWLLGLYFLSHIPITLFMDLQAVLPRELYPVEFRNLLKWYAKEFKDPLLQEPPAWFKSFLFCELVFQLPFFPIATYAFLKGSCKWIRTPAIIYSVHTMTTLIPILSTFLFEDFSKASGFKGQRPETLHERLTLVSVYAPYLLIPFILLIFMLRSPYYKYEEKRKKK

A word on the pKi: it is −log10 of the Ki, conventionally taken in molar units. With `O=C(c1c2c(nn1-c1ccc(O)cc1)CCC(NCCc1ccccc1)C2)N1CCCCC1` (stereo unspecified), the pKi in data set [1] is 6.50. The Ki in data set [2] is 251 nM.
The molecule `O=C(c1nn(-c2ccccc2)c2c1CC(NCCc1ccc(C(F)(F)F)cc1)CC2)N1CCCCC1` (stereo unspecified) had a pKi in data set [1] of 6.50.
In turn, `O=C(c1nn(-c2ccccc2)c2c1CC(NCCc1ccc3c(c1)OCO3)CC2)N1CCCCC1` (stereo unspecified) gave a pKi in data set [1] of 6.30. Also, the Ki in data set [2] is 316 nM.
Consider `NC(=O)c1ccc(-n2nc3c(c2C(=O)N2CCCCC2)CC(NCCc2ccccc2)CC3)cc1` (stereo unspecified), for which the negative logarithm of the Ki (pKi) in data set [1] is 6.20.
`CCCn1nc(C(=O)N2CCCCC2)c2c1CCC(NCCc1ccc(O)cc1)C2` (stereo unspecified): the Ki in data set [2] was 251 nM.
With `CCCn1nc(C(=O)N(C)C)c2c1CCC(NCCc1ccc3c(c1)OCO3)C2` (stereo unspecified), the negative logarithm of the Ki (pKi) in data set [1] is 6.30. In addition, the Ki in data set [2] was 398 nM.
For `O=C(c1nn(-c2ccccc2)c2c1CC(NCCc1ccc(F)cc1)CC2)N1CCCCC1` (stereo unspecified) the same measures were 6.90 and 100 nM.
Molecule `O=C(c1c2c(nn1-c1ccccc1)CCC(NCc1ccc(F)cc1)C2)N1CCCCC1` (stereo unspecified) showed a pKi in data set [1] of 7.50. The Ki in data set [2] is 158 nM. Further, in data set [3], the Stability was 7%. This molecule also showed a Therm solubility in data set [4] of 508 µM.
`O=C(c1c2c(nn1-c1ccc(F)cc1)CCC(NCCc1ccncc1)C2)N1CCCCC1` (stereo unspecified) showed a pKi in data set [1] of 7.00. Also, in data set [3], the Stability was 21%.
In data set [1], `CCCn1nc(C(=O)N(C)C)c2c1CCC(NCCc1ccc(C(F)(F)F)cc1)C2` (stereo unspecified) showed a negative logarithm of the Ki (pKi) of 5.60. For the same molecule, in data set [2], the Ki is 631 nM.
Take `O=C(c1nn(-c2ccccc2)c2c1CC(NCCc1cccc(O)c1)CC2)N1CCCCC1` (stereo unspecified): in data set [1], the pKi was 6.70.
Regarding `CC(C)=CCN1CC[C@]2(C)c3cc(O)ccc3C[C@H]1[C@H]2C` [(+)-PENTAZOCINE], the negative logarithm of the Ki (pKi) in data set [5] is 5.81.
`O=C(c1nn(Cc2ccccc2)c2c1CC(NCc1ccc(F)cc1)CC2)N1CCCCC1` (stereo unspecified) gave a pKi in data set [1] of 6.60.
In the case of `c1ccc(OCc2cc(OC[C@@H]3CCCN3)no2)cc1`, the pKi in data set [6] is 8.39; in data set [5], 5.88.
Take `Clc1ccc(Cn2cc(NCCN3CCOCC3)nn2)cc1Cl`: the pKi in data set [5] is < 5.00.
Take `Cc1ccccc1NC(=N)Nc1ccccc1C` [DITOLYLGUANIDINE]: the negative logarithm of the Ki (pKi) in data set [5] was 7.55.
Turning to `O=C(c1c2c(nn1-c1ccccc1)CCC(NCCc1ccc(C(F)(F)F)cc1)C2)N1CCCCC1` (stereo unspecified), the negative logarithm of the Ki (pKi) in data set [1] is 6.70.
`O=C(c1nn(-c2ccccc2)c2c1CC(NCc1ccccc1)CC2)N1CCCCC1` (stereo unspecified) gave a negative-log Ki (pKi) in data set [1] of 6.20. Further, the Ki in data set [2] is 501 nM. In data set [3], the Stability was found to be 0.3%. Further, in data set [4], the Therm solubility is 1570 µM.
With `O=C(c1c2c(nn1-c1ccccc1)CCC(NCc1ccccc1)C2)N1CCCCC1` (stereo unspecified), the negative-log Ki (pKi) in data set [1] was 7.40. Further, the Ki in data set [2] is 126 nM.
For `Cc1nc(-c2ccc(Cl)cc2)nc(OCCCN2CCCCC2)c1Cl`, the negative logarithm of the Ki (pKi) in data set [6] is 8.96; in data set [5], 5.85.
In the case of `CCCn1nc(C(=O)N(C)C)c2c1CCC(NCc1ccc(F)cc1)C2` (stereo unspecified), the Ki in data set [2] is 2000 nM. For the same molecule, the Stability in data set [3] is 21%. This molecule also had a Therm solubility in data set [4] of 1780 µM.
On to `O=C(c1c2c(nn1-c1ccc(F)cc1)CCC(NCc1ccc(F)cc1)C2)N1CCCCC1` (stereo unspecified), for which the pKi in data set [2] (read-out: Ki) was < 5.00. Besides, the Stability in data set [3] was 25%. In addition, in data set [7], the Selectivity ratio is > 500. The molecule also showed a Therm solubility in data set [4] of 110 µM.
`O=C(c1c2c(nn1-c1ccccc1)CCC(NCCc1ccc3c(c1)OCO3)C2)N1CCCCC1` (stereo unspecified) had a negative logarithm of the Ki (pKi) in data set [1] of 7.20. In data set [2], the Ki was 31.6 nM. The Stability in data set [3] came out at 24%. Further, the Therm solubility in data set [4] worked out at 655 µM.
